Assay results: PMC4161153 (Journal of Medicinal Chemistry, 2014)

Tests used:
[1] = molecular target: T1, human TLR8 (Homo sapiens, UniProt Q9NR97); assay: Human TLR8-specific reporter gene assay; format: cell-based; details: HEK293 cells, NF-κB induction
T1 sequence (Q9NR97 27-1041): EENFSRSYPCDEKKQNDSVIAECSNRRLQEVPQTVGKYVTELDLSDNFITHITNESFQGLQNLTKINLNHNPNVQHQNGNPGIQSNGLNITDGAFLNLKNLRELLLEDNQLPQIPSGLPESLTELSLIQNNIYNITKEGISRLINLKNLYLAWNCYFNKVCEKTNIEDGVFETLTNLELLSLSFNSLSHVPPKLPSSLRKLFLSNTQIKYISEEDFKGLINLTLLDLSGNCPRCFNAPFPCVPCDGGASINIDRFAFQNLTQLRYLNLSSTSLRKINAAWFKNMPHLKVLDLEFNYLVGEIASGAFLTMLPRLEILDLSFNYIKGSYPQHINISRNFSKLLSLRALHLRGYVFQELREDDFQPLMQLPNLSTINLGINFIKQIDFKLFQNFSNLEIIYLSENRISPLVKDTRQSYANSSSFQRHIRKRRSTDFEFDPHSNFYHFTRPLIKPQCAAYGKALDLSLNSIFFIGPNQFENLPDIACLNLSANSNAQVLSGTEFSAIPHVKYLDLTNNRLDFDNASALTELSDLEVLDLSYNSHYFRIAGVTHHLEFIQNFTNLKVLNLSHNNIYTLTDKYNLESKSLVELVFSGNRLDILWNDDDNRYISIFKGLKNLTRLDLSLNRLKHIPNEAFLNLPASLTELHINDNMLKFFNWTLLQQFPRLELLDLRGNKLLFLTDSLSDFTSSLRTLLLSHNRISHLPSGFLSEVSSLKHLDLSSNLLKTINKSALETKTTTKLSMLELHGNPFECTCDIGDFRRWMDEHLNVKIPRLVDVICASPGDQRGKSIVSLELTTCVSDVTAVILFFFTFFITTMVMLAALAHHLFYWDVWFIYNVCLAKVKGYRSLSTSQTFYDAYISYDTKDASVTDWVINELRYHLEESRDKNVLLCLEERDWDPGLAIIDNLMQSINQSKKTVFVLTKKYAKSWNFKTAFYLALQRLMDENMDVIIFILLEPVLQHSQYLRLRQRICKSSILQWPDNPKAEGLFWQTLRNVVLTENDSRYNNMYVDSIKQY

[2] = Chemical stability of the free base; format: physicochemical; details: rapid formation of overoxidized 3-ol derivative 5 via autoxidation
[3] = test system: natural killer lymphocytes; assay: CD69 upregulation by flow cytometry in whole human blood; format: cell-based; details: overnight 37 °C, CD3–CD56+ cells, Figure 4
Outline: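 Heparin-anticoagulated whole blood from healthy volunteers was incubated overnight at 37 °C with graded concentrations of test compound, a TLR7-agonist reference or medium. Cells were stained for 30 min at 37 °C in the dark with CD3-PE, CD56-APC and CD69-PE-Cy7. Erythrocytes were lysed and leukocytes fixed in one step. CD69 was read on CD3⁻CD56⁺ NK cells from 100,000 gated events.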

Row | Structure (SMILES) | hTLR8 Agonistic Activity (EC50) [1] | other results
1 | CCCCCn1c(NC(C)=O)nc2ccccc21 [Compound 10, N-(1-Pentyl-1H-benzo[d]imidazol-2-yl)acetamide] | completely abrogated activity | 
2 | CCCCCn1c(N)nc2c(-c3ccccc3)cccc21 [Compound 31l, 1-Pentyl-4-phenyl-1H-benzo[d]imidazol-2-amine] | abrogated activity | 
3 | CCCCCn1c(N)nc2c(OCc3ccccc3)cccc21 [Compound 35, 4-Benzyloxy-1-pentyl-1H-benzoimidazol-2-ylamine] | abrogated activity | 
4 | CCCCC1C(N)=Nc2ccccc21.Cl (stereo not drawn) [Compound 4] |  | Stability of the compound (free base) [2]: exceedingly unstable
5 | CCCCCn1c(N)nc2c(Cc3ccccc3)cccc21 [Compound 31m, 4-Benzyl-1-pentyl-1H-benzo[d]imidazol-2-amine] | abrogated activity | 
6 | CCCCOC(=O)n1c(N)nc2ccccc21 [Compound 9, Butyl 2-amino-1H-benzo[d]imidazole-1-carboxylate] | completely abrogated activity | 
7 | Nc1nc2ccccc2n1Cc1ccccc1 [Compound 8d, 1-Benzyl-1H-benzo[d]imidazol-2-amine] | neither 8d nor 8f were active | 
8 | CCCCCn1c(N)nc2c(C)cccc21 [Compound 31a, 4-Methyl-1-pentyl-1H-benzo[d]imidazol-2-amine] |  | CD69 upregulation in NK lymphocytes [3]: complete absence of CD69 upregulation
9 | NCc1cccc(Cn2c(N)nc3ccccc32)c1 [Compound 8f, 1-(3-(Aminomethyl)benzyl)-1H-benzo[d]imidazol-2-amine] | neither 8d nor 8f were active | 
